Measurements from ChEMBL document CHEMBL1122341, “Prostaglandin isosteres. 2. Chain-modified thiazolidinone prostaglandin analogues as renal vasodilators” (1983).

Assays:
[1] = system: Canis familiaris; test: Effect on renal blood flow in conscious dogs dosed at 5 mg/kg, observed at 0-1 h; format: functional, Canis lupus familiaris
Method in brief: (§1)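 Conscious dogs; aortic catheter for blood pressure and heart rate, with renal and lower aortic blood flow monitored. After a 30-min control period the compound was given orally and the variables were followed for a further 5 h, recorded every 2 min. Readings were averaged over the control period and each hourly postdose period; means ± SE.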

[2] = system: Canis familiaris; test: Effect on renal blood flow in conscious dogs dosed at 5 mg/kg, observed at 3-4 h; format: functional, Canis lupus familiaris; method in brief: as §1
[3] = system: Canis familiaris; test: Effect on lower aortic blood flow in conscious dogs dosed at 5 mg/kg, observed at 3-4 h; format: functional, Canis lupus familiaris, Aorta; method in brief: as §1
[4] = system: Canis familiaris; test: Effect on heart rate in conscious dogs dosed at 5 mg/kg, observed at 3-4 h; format: functional, Canis lupus familiaris; method in brief: as §1
[5] = system: Canis familiaris; test: Effect on heart rate in conscious dogs dosed at 5 mg/kg, observed at 2-3 h; format: functional, Canis lupus familiaris; method in brief: as §1
[6] = system: Canis familiaris; test: Effect on lower aortic blood flow in conscious dogs dosed at 5 mg/kg, observed at 4-5 h; format: functional, Canis lupus familiaris, Aorta; method in brief: as §1
[7] = system: Canis familiaris; test: Effect on heart rate in conscious dogs dosed at 5 mg/kg, observed at 0-1 h; format: functional, Canis lupus familiaris; method in brief: as §1
[8] = system: Canis familiaris; test: Effect on renal plasma flow in conscious dogs dosed at 0.2 mg/kg (post-treatment); format: functional, Canis lupus familiaris
Method in brief: (§2)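 Trained conscious female mongrel dogs, postabsorptive, given 500 mL tap water orally 1-1.5 h beforehand. Effective renal plasma flow was taken as renal p-aminohippurate clearance: priming 8 mg/kg iv, then 0.3 (mg/kg)/min in isotonic NaCl. Two 30-min control clearance periods, a single iv dose (Na salt, aqueous), then four 30-min periods. Plasma sampled at midpoints; means ± SEM.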

[9] = system: Canis familiaris; test: Percent change in renal plasma flow in conscious dogs dosed at 0.1 mg/kg; format: functional, Canis lupus familiaris; method in brief: as §2
[10] = system: Canis familiaris; test: Percent change in renal resistance in anesthetized dogs after infusion of compound at 50 nM/kg/min; format: functional, Canis lupus familiaris
[11] = system: Canis familiaris; test: Effect on lower arterial blood pressure in conscious dogs dosed at 5 mg/kg, observed at 1-2 h; format: functional, Canis lupus familiaris; method in brief: as §1
[12] = system: Canis familiaris; test: Effect on heart rate in conscious dogs dosed at 5 mg/kg, observed at 4-5 h; format: functional, Canis lupus familiaris; method in brief: as §1
[13] = system: Canis familiaris; test: Percent change in renal plasma flow in conscious dogs dosed at 0.05 mg/kg; format: functional, Canis lupus familiaris; method in brief: as §2
[14] = system: Canis familiaris; test: Effect on lower arterial blood pressure in conscious dogs dosed at 5 mg/kg, observed at 2-3 h; format: functional, Canis lupus familiaris; method in brief: as §1
[15] = system: Canis familiaris; test: Effect on lower aortic blood flow in conscious dogs dosed at 5 mg/kg, observed at 2-3 h; format: functional, Canis lupus familiaris, Aorta; method in brief: as §1
[16] = system: Canis familiaris; test: Effect on renal blood flow in conscious dogs dosed at 5 mg/kg, observed at 1-2 h; format: functional, Canis lupus familiaris, Kidney; method in brief: as §1
[17] = system: Canis familiaris; test: Effect on lower arterial blood pressure in conscious dogs dosed at 5 mg/kg, observed at 0-1 h; format: functional, Canis lupus familiaris; method in brief: as §1
[18] = system: Canis familiaris; test: Effect on lower aortic blood flow in conscious dogs dosed at 5 mg/kg, observed at 1-2 h; format: functional, Canis lupus familiaris, Aorta; method in brief: as §1
[19] = system: Canis familiaris; test: Effect on lower arterial blood pressure in conscious dogs dosed at 5 mg/kg, observed at 4-5 h; format: functional, Canis lupus familiaris; method in brief: as §1
[20] = system: Canis familiaris; test: Effect on renal plasma flow in conscious dogs dosed at 0.2 mg/kg (pretreatment); format: functional, Canis lupus familiaris; method in brief: as §2
[21] = system: Canis familiaris; test: Effect on renal plasma flow in conscious dogs dosed at 0.05 mg/kg (post-treatment); format: functional, Canis lupus familiaris; method in brief: as §2
[22] = system: Canis familiaris; test: Effect on renal blood flow in conscious dogs dosed at 5 mg/kg, observed at 2-3 h; format: functional, Canis lupus familiaris, Kidney; method in brief: as §1
[23] = system: Canis familiaris; test: Effect on lower arterial blood pressure in conscious dogs dosed at 5 mg/kg, observed at 3-4 h; format: functional, Canis lupus familiaris; method in brief: as §1
[24] = system: Canis familiaris; test: Effect on renal blood flow in conscious dogs dosed at 5 mg/kg, observed at 4-5 h; format: functional, Canis lupus familiaris; method in brief: as §1
[25] = system: Canis familiaris; test: Effect on renal plasma flow in conscious dogs dosed at 0.05 mg/kg (pretreatment); format: functional, Canis lupus familiaris; method in brief: as §2
[26] = system: Canis familiaris; test: Effect on heart rate in conscious dogs dosed at 5 mg/kg, observed at 1-2 h; format: functional, Canis lupus familiaris; method in brief: as §1
[27] = system: Canis familiaris; test: Effect on renal plasma flow in conscious dogs dosed at 0.1 mg/kg (pretreatment); format: functional, Canis lupus familiaris; method in brief: as §2
[28] = system: Canis familiaris; test: Effect on lower aortic blood flow in conscious dogs dosed at 5 mg/kg, observed at 0-1 h; format: functional, Canis lupus familiaris, Aorta; method in brief: as §1
[29] = system: Canis familiaris; test: Percent change in renal plasma flow in conscious dogs dosed at 0.2 mg/kg; format: functional, Canis lupus familiaris; method in brief: as §2
[30] = system: Canis familiaris; test: Effect on renal plasma flow in conscious dogs dosed at 0.1 mg/kg (post-treatment); format: functional, Canis lupus familiaris; method in brief: as §2
[31] = system: Canis familiaris; test: Percent change in renal resistance in anesthetized dogs after infusion of compound at 10 nM/kg/min; format: functional, Canis lupus familiaris
Method in brief: (§3)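 Vinbarbital-anesthetized dogs with an electromagnetic flow probe on the left renal artery and an aortic catheter for pressure. Saline was infused intrarenally for 30 min as pretreatment. Percent change was calculated from the maximum decrease in renal resistance versus pretreatment.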

[32] = system: Canis familiaris; test: Percent change in renal resistance in anesthetized dogs after infusion of compound at 25 nM/kg/min; format: functional, Canis lupus familiaris
[33] = system: Canis familiaris; test: Effect on renal plasma flow in conscious dogs dosed at 0.4 mg/kg (post-treatment); format: functional, Canis lupus familiaris; method in brief: as §2
[34] = system: Canis familiaris; test: Percent change in renal plasma flow in conscious dogs dosed at 0.4 mg/kg; format: functional, Canis lupus familiaris; method in brief: as §2
[35] = system: Canis familiaris; test: Effect on renal plasma flow in conscious dogs dosed at 10 mg/kg (pretreatment); format: functional, Canis lupus familiaris; method in brief: as §2
[36] = system: Canis familiaris; test: Effect on renal plasma flow in conscious dogs dosed at 10 mg/kg (post-treatment); format: functional, Canis lupus familiaris; method in brief: as §2
[37] = system: Canis familiaris; test: Effect on renal plasma flow in conscious dogs dosed at 0.4 mg/kg (pretreatment); format: functional, Canis lupus familiaris; method in brief: as §2
[38] = system: Canis familiaris; test: Percent change in renal plasma flow in conscious dogs dosed at 10 mg/kg; format: functional, Canis lupus familiaris; method in brief: as §2
[39] = system: Canis familiaris; test: Effect on renal plasma flow in conscious dogs dosed at 0.025 mg/kg (pretreatment); format: functional, Canis lupus familiaris; method in brief: as §2
[40] = system: Canis familiaris; test: Percent change in renal plasma flow in conscious dogs dosed at 0.025 mg/kg; format: functional, Canis lupus familiaris; method in brief: as §2
[41] = system: Canis familiaris; test: Effect on renal plasma flow in conscious dogs dosed at 0.025 mg/kg (post-treatment); format: functional, Canis lupus familiaris; method in brief: as §2
[42] = system: Canis familiaris; test: Percent change in renal resistance in anesthetized dogs after infusion of compound at 60 nM/kg/min; format: functional, Canis lupus familiaris; conditions: in the assay text read “60 ng/kg/min” for “60 nM/kg/min”; method in brief: as §3
[43] = system: Canis familiaris; test: Percent change in renal resistance in anesthetized dogs after infusion of compound at 110 nM/kg/min; format: functional, Canis lupus familiaris; method in brief: as §3
[44] = dose 1 mg/kg, in the assay text read “dosed at 1 mg/kg” for “dosed at 5 mg/kg”

Row | Compound | Mean RBF [1] [mL/min] | Mean RBF [2] [mL/min] | Mean LAF [3] [mL/min] | Mean HR [4] [beats min-1] | Mean HR [5] [beats min-1] | Mean LAF [6] [mL/min] | Mean HR [7] [beats min-1] | Activity [8] [mL/min] | Mean blood pressure [11] [mmHg] | Mean HR [12] [beats min-1] | Mean blood pressure [14] [mmHg] | Mean LAF [15] [mL/min] | Mean RBF [16] [mL/min] | Mean blood pressure [17] [mmHg] | Mean LAF [18] [mL/min] | Mean blood pressure [19] [mmHg] | Mean blood pressure [23] [mmHg] | Mean RBF [24] [mL/min] | Mean HR [26] [beats min-1] | Mean LAF [28] [mL/min] | also measured
1 | O=C(O)c1ccc(CCCC2SCC(=O)N2CCC2(O)CCCCC2)cc1 (stereo not drawn) | 179 | 233 | 492 | 131 | 144 | 477 | 122 | 322 | 89 | 136 | 97 | 521 | 211 | 105 | 597 | 98 | 101 | 242 | 169 | 486 | Change [9]: 52%; Change [10]: -28%; Change [13]: 62%; Activity [20]: 136 mL/min; Activity [21]: 240 mL/min; Mean RBF [22, 44]: 226 mL/min; Activity [25]: 148 mL/min; Activity [27]: 142 mL/min; Change [29]: 137%; Activity [30]: 216 mL/min; Change [31]: -13%; Change [32]: -24%
2 | O=C(O)c1ccc(CCC[C@@H]2SCC(=O)N2CCC2(O)CCCCC2)cc1 | – | – | – | – | – | – | – | 146 | – | – | – | – | – | – | – | – | – | – | – | – | Activity [33]: 147 mL/min; Change [34]: 8%; Activity [35]: 139 mL/min; Activity [20]: 138 mL/min; Activity [36]: 151 mL/min; Change [29]: 6%; Activity [37]: 136 mL/min; Change [38]: 9%
3 | CCCCCC(O)CCN1C(=O)CSC1CCCc1ccc(C(=O)O)cc1 (stereo not drawn) | 201 | 183 | 521 | 92 | 107 | 510 | 103 | – | 108 | 84 | 116 | 625 | 241 | 118 | 560 | 116 | 116 | 159 | 118 | 546 | Mean RBF ([22]; dose 5 mg/kg): 209 mL/min
4 | CCCCCC(O)CCN1C(=O)CSC1CCCCCCC(=O)O (stereo not drawn) | 181 | 116 | 427 | 82 | 85 | 386 | 126 | – | 146 | 76 | 140 | 432 | 110 | 123 | 424 | 132 | 133 | 111 | 79 | 420 | Mean RBF ([22]; dose 5 mg/kg): 110 mL/min
5 | O=C(O)c1ccc(CCC[C@H]2SCC(=O)N2CCC2(O)CCCCC2)cc1 | – | – | – | – | – | – | – | 292 | – | – | – | – | – | – | – | – | – | – | – | – | Activity [39]: 155 mL/min; Change [40]: 54%; Activity [41]: 239 mL/min; Change [13]: 62%; Activity [20]: 143 mL/min; Activity [21]: 289 mL/min; Activity [25]: 178 mL/min; Change [29]: 104%
6 | O=C(O)CCCCCCC1SCC(=O)N1CCC1(O)CCCCC1 (stereo not drawn) | 97 | 176 | 510 | 94 | 113 | 388 | 180 | – | 74 | 88 | 92 | 530 | 150 | 59 | 742 | 104 | 100 | 160 | 185 | 772 | Mean RBF [22, 44]: 199 mL/min
7 | CCCCC[C@H](O)/C=C/[C@H]1[C@H](O)CC(=O)[C@@H]1C/C=C\CCCC(=O)O [DINOPROSTONE] | – | – | – | – | – | – | – | – | – | – | – | – | – | – | – | – | – | – | – | – | Change [42]: -29%; Change [43]: -35%; Change [31]: -13%
